Experimental data reported in ChEMBL document CHEMBL1153450, “Ligustrazine derivatives. Part 3: Design, synthesis and evaluation of novel acylpiperazinyl derivatives as potential cerebrocardiac vascular agents” (Bioorg Med Chem, 2009).
pEC50: −log10 of the molar value.

Tests used:
[1] = system: ECV-304; test: Protection against hydrogen peroxide-induced cell damage in human ECV304 cells treated 30 mins before hydrogen peroxide challenge measured after 6 hrs; assay type: functional, cell-based
Summary of the method: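 ECV-304 cells grown 24 h, then given fresh medium with compound at 12.5, 25, 50, 100 or 200 µM. After 0.5 h, 150 µM H2O2 added, then 6 h further incubation. Read-out is absorbance at 570 nm, mean ± SEM, n = 6. Proliferation rate = (OD compd − OD H2O2)/(OD control − OD H2O2) × 100%. EC50 derived by a pEC50 summation formula over proliferation rates.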

[2] = Antiplatelet activity in rabbit platelets assessed as inhibition of ADP-induced platelet aggregation at 200 uM by aggregometer; assay type: functional, Oryctolagus cuniculus; set-up: scale not given: the % may be the effect or the level left
Summary of the method: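 Rabbit blood anticoagulated with 3.8% trisodium citrate (0.3 ml per 2.7 ml blood). ADP and compound (200 µM) added in sequence, with blank and ADP-control cuvettes. Platelet-rich plasma from 270 g/5 min spin, platelet-poor plasma from 1000 g/10 min spin. Aggregation read on aggregometer and reported as mean aggregation rate A% (n = 6).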

[3] = Half life in human; assay type: ADME, organism-based; settings: in vivo

Structure (SMILES)	pEC50 [1]	Activity [2]	half-life [3]
Cc1nc(C)c(CN2CCN(C(=O)c3ccc(I)cc3)CC2)nc1C	3.90	25.17%	–
Cc1nc(C)c(CN2CCN(C(=O)C(=O)c3ccccc3)CC2)nc1C	3.52	26.11%	–
Cc1nc(C)c(CN2CCN(C(=O)c3ccccc3O)CC2)nc1C	5.21	16.71%	–
Cc1nc(C)c(CN2CCN(S(=O)(=O)c3ccccc3)CC2)nc1C	3.32	24.49%	–
Cc1ccc(S(=O)(=O)N2CCN(Cc3nc(C)c(C)nc3C)CC2)cc1	–	25.13%	–
CCOC(=O)N1CCN(Cc2nc(C)c(C)nc2C)CC1	4.12	15.25%	–
COc1cc(C(=O)N2CCN(Cc3nc(C)c(C)nc3C)CC2)cc(OC)c1OC	4.05	14.26%	–
COc1ccc(C(=O)N2CCN(Cc3nc(C)c(C)nc3C)CC2)cc1OC	3.77	29.06%	–
Cc1nc(C)c(CN2CCN(C(=O)c3cc([N+](=O)[O-])cc([N+](=O)[O-])c3)CC2)nc1C	3.75	15.67%	–
Cc1nc(C)c(CN2CCN(C(=O)CCc3ccccc3)CC2)nc1C	3.82	13.29%	–
Cc1nc(C)c(CN2CCN(C(=O)Cc3ccccc3)CC2)nc1C	3.72	25.59%	–
COc1cccc(/C=C/C(=O)N2CCN(Cc3nc(C)c(C)nc3C)CC2)c1OC	3.47	8.78%	–
COc1cc(/C=C/C(=O)N2CCN(Cc3nc(C)c(C)nc3C)CC2)ccc1OC(C)=O	–	5.84%	–
Cc1nc(C)c(CN2CCN(C(=O)c3ccccc3)CC2)nc1C	3.62	28.46%	–
Cc1nc(C)c(CN2CCN(C(=O)c3ccccc3Cl)CC2)nc1C	3.79	27.24%	–
Cc1nc(C)c(CN2CCN(C(=O)c3cccc(Cl)c3)CC2)nc1C	3.92	24.74%	–
Cc1nc(C)c(CN2CCN(C(=O)c3ccc(Cl)cc3)CC2)nc1C	3.68	25.62%	–

Structure (SMILES)	pEC50 [1]	Activity [2]	half-life [3]
Cc1nc(C)c(CN2CCN(C(=O)c3ccc(Cl)cc3Cl)CC2)nc1C	3.60	16.08%	–
COc1ccc(OC)c(/C=C/C(=O)N2CCN(Cc3nc(C)c(C)nc3C)CC2)c1	3.42	9.78%	–
CC(=O)Oc1ccccc1C(=O)N1CCN(Cc2nc(C)c(C)nc2C)CC1	3.80	3.02%	–
Cc1nc(C)c(CN2CCN(C(=O)c3cccnc3)CC2)nc1C	3.66	5.08%	–
Cc1nc(C)c(CN2CCN(C(=O)c3ccncc3)CC2)nc1C	4.53	6.07%	–
Cc1nc(C)c(CN2CCN(C(=O)C(C)(C)Oc3ccc(Cl)cc3)CC2)nc1C	–	13.68%	–
Cc1nc(C)c(CN2CCN(S(C)(=O)=O)CC2)nc1C	3.79	33.51%	–
Cc1nc(C)c(CN2CCN(C(=O)CCl)CC2)nc1C	3.83	24.89%	–
Cc1nc(C)c(CN2CCN(C(=O)c3ccco3)CC2)nc1C	4.43	21.76%	–
COc1ccc(C(=O)N2CCN(Cc3nc(C)c(C)nc3C)CC2)cc1	3.68	26.06%	–
Cc1nc(C)c(CN2CCN(C(=O)c3ccc([N+](=O)[O-])cc3)CC2)nc1C	3.34	28.64%	–
COc1ccc(/C=C/C(=O)N2CCN(Cc3nc(C)c(C)nc3C)CC2)cc1OC	3.55	6.13%	–
COc1ccccc1C(=O)N1CCN(Cc2nc(C)c(C)nc2C)CC1	3.60	24.27%	–
Cc1nc(C)c(CN2CCN(C(=O)/C=C/c3cccc([N+](=O)[O-])c3)CC2)nc1C	3.38	13.07%	–
Cc1nc(C)c(CN2CCN(C(=O)c3ccccc3I)CC2)nc1C	4.17	25.45%	–
Cc1nc(C)c(CN2CCN(C(=O)Cc3ccc([N+](=O)[O-])cc3)CC2)nc1C	3.42	18.24%	–
Cc1nc(C)c(C)nc1C [LIGUSTRAZINE]	3.81	7.86%	2.89 h
